“Also recorded” adds a separate entry of the source. Marks after values point to notes of the source that are not given here.
Assays:
Phase I pharmacokinetics = format: in vivo, human; details: for AUC(0‐t) / C avg / C max / C min / T max / AUC(0‐inf) / CL/F / T 1/2 / Vz/F: oral; for T max: median (range)
Method in brief: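 Plasma was sampled predose in all cycles and after dosing up to cycle 3. Plasma (100 µL) plus IS and 5 mmol/L ammonium hydrogen carbonate underwent solid-phase extraction, with methanol/formic acid elution. Drug in plasma and urine was quantified by LC-MS/MS: ODS column at 40°C, isocratic 40:60 water/acetonitrile-water with 15 mmol/L ammonium hydrogen carbonate, 0.25 mL/minute, positive-mode MRM. Parameters came from non-compartmental analysis.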

[1] = tested on: patients with advanced solid tumors; test: Phase I dose escalation: safety and tolerability; format: in vivo, human
Method in brief: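 Patients received a single 1 mg oral dose on cycle 0 day 1, then a washout on days 2-7. Oral once-daily dosing followed in 28-day cycles from day 8-10. Doses were escalated by mTPI design (target DLT rate 25% ± 5%). DLTs were assessed over cycles 0-1 against predefined haematological, non-haematological, calcification and hyperphosphataemia criteria. AEs were coded by MedDRA v20.1 and graded by CTCAE v4.03.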

[2] = repeated dose QD, 30 mg (n = 2), mean
[3] = repeated dose QD, 60 mg (n = 2), mean
[4] = repeated dose QD, 100 mg (n = 3), mean ± SD
[5] = repeated dose QD, 140 mg (n = 3), mean ± SD
[6] = repeated dose QD, 180 mg (n = 3), mean ± SD
[7] = single dose, 30 mg (n = 2), mean
[8] = single dose, 60 mg (n = 3), mean ± SD
[9] = single dose, 100 mg (n = 3), mean ± SD
[10] = single dose, 140 mg (n = 3), mean ± SD
[11] = single dose, 180 mg (n = 3), mean ± SD

## CNC(=O)n1ccc2cc(Oc3ccnc(NC(=O)c4ccc(C5CCN(CCO)CC5)cc4)c3)c(OCCOC)cc21 [E7090]
Phase I pharmacokinetics; 1‐16‐mg cohorts
  Plasma concentrations at 72 hours after dosing: below the limit of quantification
Phase I pharmacokinetics; [2]
  AUC(0‐t): 162 ng·h/mL
  C avg: 7 ng/mL
  C max: 13 ng/mL
  C min: 5 ng/mL
Phase I pharmacokinetics; repeated dose QD, 30 mg (n = 2)
  T max: 4 (3‐5) h
Phase I pharmacokinetics; [3]
  AUC(0‐t): 507 ^a h × ng/mL
  C avg: 21 ^a ng/mL
  C max: 51 ^a ng/mL
  C min: 11 ^a ng/mL
Phase I pharmacokinetics; repeated dose QD, 60 mg (n = 2)
  T max: 3 (2‐3) ^a h
Phase I pharmacokinetics; [4]
  AUC(0‐t): 1340 ± 437 ng·h/mL
  C avg: 56 ± 18 ng/mL
  C max: 116 ± 4 ng/mL
  C min: 22 ± 9 ng/mL
Phase I pharmacokinetics; repeated dose QD, 100 mg (n = 3)
  T max: 3 (2‐5) h
Phase I pharmacokinetics; [5]
  AUC(0‐t): 4700 ± 3380 ng·h/mL
  C avg: 196 ± 141 ng/mL
  C max: 372 ± 173 ng/mL
  C min: 117 ± 116 ng/mL
Phase I pharmacokinetics; repeated dose QD, 140 mg (n = 3)
  T max: 5 (3‐5) h
Phase I pharmacokinetics; [6]
  AUC(0‐t): 3860 ± 764 ng·h/mL
  C avg: 161 ± 32 ng/mL
  C max: 337 ± 60 ng/mL
  C min: 65 ± 19 ng/mL
Phase I pharmacokinetics; repeated dose QD, 180 mg (n = 3)
  T max: 5 (3‐5) h
Phase I pharmacokinetics; [7]
  AUC(0‐inf): 239 ng·h/mL
  AUC(0‐t): 222 ng·h/mL
  C max: 28 ng/mL
  CL/F: 127 L/h
  T 1/2: 23 h
  Vz/F: 4180 L
Phase I pharmacokinetics; single dose, 30 mg (n = 2)
  T max: 3 (1‐5) h
Phase I pharmacokinetics; [8]
  AUC(0‐inf): 554 ± 247 ng·h/mL
  AUC(0‐t): 533 ± 257 ng·h/mL
  C max: 39 ± 5 ng/mL
  CL/F: 121 ± 43 L/h
  T 1/2: 23 ± 8 h
  Vz/F: 3790 ± 1240 L
Phase I pharmacokinetics; single dose, 60 mg (n = 3)
  T max: 3 (3‐5) h
Phase I pharmacokinetics; [9]
  AUC(0‐inf): 1120 ± 479 ng·h/mL
  AUC(0‐t): 1080 ± 474 ng·h/mL
  C max: 86 ± 31 ng/mL
  CL/F: 103 ± 48 L/h
  T 1/2: 15 ± 2 h
  Vz/F: 2310 ± 1360 L
Phase I pharmacokinetics; single dose, 100 mg (n = 3)
  T max: 5 (3‐5) h
Phase I pharmacokinetics; [10]
  AUC(0‐inf): 4050 ± 3340 ng·h/mL
  AUC(0‐t): 3960 ± 3230 ng·h/mL
  C max: 227 ± 118 ng/mL
  CL/F: 59 ± 50 L/h
  T 1/2: 27 ± 12 h
  Vz/F: 1670 ± 617 L
Phase I pharmacokinetics; single dose, 140 mg (n = 3)
  T max: 5 (3‐5) h
Phase I pharmacokinetics; [11]
  AUC(0‐inf): 2610 ± 921 ng·h/mL
  AUC(0‐t): 2570 ± 933 ng·h/mL
  C max: 154 ± 38 ng/mL
  CL/F: 74 ± 22 L/h
  T 1/2: 24 ± 10 h
  Vz/F: 2550 ± 1550 L
Phase I pharmacokinetics; single dose, 180 mg (n = 3)
  T max: 2 (2‐5) h
Phase I pharmacokinetics; up to 180 mg
  C max and AUC(0‐ t ) versus dose: Dose‐dependent increases
[1]; 1 mg QD to 140 mg QD, cycle 0‐cycle 1
  Dose‐limiting toxicity (DLT): No DLT was observed; also recorded: no DLT were reported
[1]; 60 mg (n = 3), any grade
  ALT increased, treatment‐related TEAE: 1 (33.3) n (%)
  Anemia, treatment‐related TEAE: 1 (33.3) n (%)
  Blood creatinine increased, treatment‐related TEAE: 2 (66.7) n (%)
  Diarrhea, treatment‐related TEAE: 2 (66.7) n (%)
  Lipase increased, treatment‐related TEAE: 1 (33.3) n (%)
  Nausea, treatment‐related TEAE: 1 (33.3) n (%)
  PPE syndrome, treatment‐related TEAE: 1 (33.3) n (%)
  Vomiting, treatment‐related TEAE: 1 (33.3) n (%)
[1]; 100 mg (n = 3), any grade
  Anemia, treatment‐related TEAE: 1 (33.3) n (%)
